Measured values from ChEMBL document CHEMBL1123885, “Analogues of 3-ethyl-3-(4-pyridyl)piperidine-2,6-dione as selective inhibitors of aromatase: derivatives with variable 1-alkyl and 3-alkyl substituents” (J Med Chem, 1987).

Assays:
[1] = target: T1, Cholesterol side-chain cleavage enzyme, mitochondrial (Bos taurus, UniProt P00189); assay: Inhibition of bovine desmolase, cytochrome P450 11A1; NI = No Inhibition at maximum concentration tested
T1 sequence (P00189 whole entry): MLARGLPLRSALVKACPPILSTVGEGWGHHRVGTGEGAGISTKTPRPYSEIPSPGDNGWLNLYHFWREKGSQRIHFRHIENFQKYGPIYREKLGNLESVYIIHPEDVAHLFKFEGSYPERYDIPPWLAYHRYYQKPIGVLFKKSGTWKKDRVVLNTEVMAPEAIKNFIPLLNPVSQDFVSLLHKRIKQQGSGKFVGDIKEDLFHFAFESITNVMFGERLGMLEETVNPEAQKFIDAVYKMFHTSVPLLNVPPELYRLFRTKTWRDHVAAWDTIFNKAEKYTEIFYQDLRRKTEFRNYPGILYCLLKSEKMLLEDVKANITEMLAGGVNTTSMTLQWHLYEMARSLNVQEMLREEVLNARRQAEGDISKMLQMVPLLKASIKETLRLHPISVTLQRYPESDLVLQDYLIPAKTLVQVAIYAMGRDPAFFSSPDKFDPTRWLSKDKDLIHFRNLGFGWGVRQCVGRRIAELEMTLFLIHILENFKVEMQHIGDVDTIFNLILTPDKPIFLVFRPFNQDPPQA
Method in brief: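 Bovine adrenal cortex mitochondrial fraction as side-chain cleavage enzyme. […] Released [14C]isocaproic acid passes through alumina, which retains the steroid; eluate radioactivity is counted. Compound tested at 5, 10, 20 and 50 μg/mL. IC50 is the concentration that halves control activity, extrapolated when above the top concentration. "None" means no inhibition at the maximum tested.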

[2] = target: T2, Aromatase (Homo sapiens, UniProt P11511)
T2 sequence (P11511 whole entry): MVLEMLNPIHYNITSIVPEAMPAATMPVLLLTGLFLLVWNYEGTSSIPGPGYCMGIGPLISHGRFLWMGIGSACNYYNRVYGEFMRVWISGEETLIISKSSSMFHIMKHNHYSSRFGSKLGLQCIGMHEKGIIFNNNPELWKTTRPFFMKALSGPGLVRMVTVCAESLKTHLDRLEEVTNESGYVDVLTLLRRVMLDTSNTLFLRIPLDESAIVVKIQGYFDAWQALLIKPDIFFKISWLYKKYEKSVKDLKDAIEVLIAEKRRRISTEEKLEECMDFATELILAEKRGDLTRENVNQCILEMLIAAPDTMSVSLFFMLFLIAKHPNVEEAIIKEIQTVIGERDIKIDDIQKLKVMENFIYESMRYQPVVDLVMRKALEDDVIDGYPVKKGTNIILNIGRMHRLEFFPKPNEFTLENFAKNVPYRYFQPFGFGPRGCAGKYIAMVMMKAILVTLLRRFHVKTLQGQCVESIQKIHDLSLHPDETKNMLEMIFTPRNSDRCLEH

[3] = Partition coefficient (logP); assay type: physicochemical; conditions: octanol/water

| SMILES | IC50 [1] | IC50 [2] [µM] | logP [3] |
| --- | --- | --- | --- |
| CC1(c2ccncc2)CCC(=O)NC1=O (stereo not given) | No inhibition |  |  |
| CCCCN1C(=O)CCC(CC)(c2ccncc2)C1=O (stereo not given) | No inhibition |  | 2.76 |
| CCC1(c2ccncc2)CCC(=O)N(C)C1=O (stereo not given) | No inhibition |  |  |
| CCC1(c2ccncc2)CCC(=O)NC1=O (stereo not given) [ROGLETIMIDE] |  |  | 0.58 |
| CCCC1(c2ccncc2)CCC(=O)NC1=O (stereo not given) | No inhibition |  | 1.13 |
| CCN1C(=O)CCC(CC)(c2ccncc2)C1=O (stereo not given) | No inhibition |  | 1.64 |
| CCCCCCN1C(=O)CCC(CC)(c2ccncc2)C1=O (stereo not given) | No inhibition |  |  |
| CCCN1C(=O)CCC(CC)(c2ccncc2)C1=O (stereo not given) | No inhibition |  | 2.18 |

Results, then the compound that gave them:

| IC50 [1] | IC50 [2] [µM] | logP [3] | SMILES |
| --- | --- | --- | --- |
| No inhibition | 2.5 | 2.26 | CCCCCC1(c2ccncc2)CCC(=O)NC1=O (stereo not given) |
| No inhibition |  |  | CCCCC1(c2ccncc2)CCC(=O)NC1=O (stereo not given) |
| No inhibition | 3.6 | 2.94 | CCCCCCC1(c2ccncc2)CCC(=O)NC1=O (stereo not given) |
|  | 3.2 |  | CCCCCCCC1(c2ccncc2)CCC(=O)NC1=O (stereo not given) |
